F508del corr: correctors of CFTR F508del function in bronchial epithelial cells; 350,000 tested, 0.36% active; activity (quench increase), % at 7.58 µM; CFBE cells, YFP halide quenching; stimulated with forskolin plus potentiator P3; % fluorescence drop versus neutral controls;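 active = mean added fluorescence quench of at least 8% versus neutral control, with both replicates also reaching 8%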;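 also: cells transiently co-express mutant CFTR-F508del with the halide-sensitive YFP; corrector assay measuring rescue of mutant channel to the surface after 24 h compound exposure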
ARNT-TACC3 inh: disruptors of human ARNT/TACC3 interaction; Q9Y6A5; AlphaScreen His-ARNT PAS-B/GST-TACC3 binding, luminescence; TACC3 fragment carries E629A point mutation; inhibition, % at 9.99 µM; 390,000 tested, 0.66% active; AID 623870;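 active = mean inhibition of replicates at least 50% and at least half of replicates each reaching 50%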;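 also: 0% = complete ARNT plus TACC3 wells and 100% = ARNT alone without TACC3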
CAL PDZ FP-1: inhibitors of human CAL PDZ peptide binding | Q9HD26 | purified CAL PDZ, TMR-peptide fluorescence polarization, 1 h | inhibition, % at 20 µM | 330,000 tested, 0.02% active;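 active = highest replicate inhibition of at least 40%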;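 also: plate controls were DMSO neutral control wells for no effect and unlabeled competitor peptide control wells for full effect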
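Material – purified CerCALP PDZ construct · Detection – FP readout, S and P plane fluorescence · Measure – percent inhibition from loss of millipolarization · Controls – unlabelled peptide for full inhibition, DMSO wells as neutral · Probe or stimulus – TMR-labelled reporter peptide T*-PRC34 bound in PDZ groove · Times – 1 h at RT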
CAL PDZ FP-2: inhibitors of human CAL PDZ peptide binding; Q9HD26; purified CAL PDZ, TMR-peptide fluorescence polarization, 1 h; inhibition, % at 24.9 µM; 300,000 tested, 0.92% active; AID 602252;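 active = mean inhibition of at least 30% with at least half of replicates also reaching 30%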;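 also: 0% = DMSO neutral control and 100% = excess unlabeled competitor peptide PRC23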
miR-122 sensor: miR-122 inhibition in Huh7 cells; Huh7 miR-122 Renilla luciferase sensor, 48 h; neutral wells = 0, positive control = 100; activation (reporter increase), % at 12.5 µM; 340,000 tested, 0.3% active;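 active = mean replicate activation score at least 90 and every replicate individually at or above 90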;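 also: higher luciferase means less miR-122 activity so hits act as miR-122 inhibitors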
PGC1a acetyl inh: PGC1a acetylation modulation, inhibitor mode | 350,000 tested, 0.17% active | inhibition, % at 15.6 µM | AID 651687 | U2OS PGC1a acetylation, AlphaScreen anti-acetyl-lysine; with virally co-expressed GCN5 acetyltransferase;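 active = every replicate shows inhibition of at least 40%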;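 also: 0% = neutral control wells and 100% = positive control wells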
An asterisk follows results filed as active; ? = inconclusive; . = not tested or not shown; [ ] = remark or other dose. Rows were chosen to be rich in hits. Some 1.7% of all compounds tested hit in one or more screens of this group.

SMILES	F508del corr	ARNT-TACC3 inh	CAL PDZ FP-1	CAL PDZ FP-2	miR-122 sensor	PGC1a acetyl inh
CCn1c(O)c(C=NCc2cccs2)c(=O)[nH]c1=O	.	-2	0	51*	0	10
C/C=C/c1ccc(C2[C@@H]3CN(C(=O)CN(C)C)C[C@H]2N3)cc1 (some centres undefined)	0	.	.	.	.	8
O=C(N/N=C/c1c(O)n(Cc2ccc(F)cc2)c(=O)[nH]c1=O)c1ccccc1	-1	50*	17	.	-3	-7
C/C=C/c1ccc([C@H]2[C@@H](CO)N3CCCCN(C(=O)Cc4ccncc4)C[C@@H]23)cc1	-1	-3	.	.	-3[16.7 µM]	-1
CN1CCN(c2ccc([N+](=O)[O-])c3no[n+]([O-])c23)CC1	18*	38*	0	-8	-35	?
S=C(NCCc1ccccc1)NCCc1cnc[nH]1	3	57*	0	-5	.	.
Cc1ccc(NC(=S)NCCc2cnc[nH]2)cc1C	2	-1	0	-5	.	2
O=c1[nH]c2ccccc2n1C1CCN(C(CCc2ccccc2)c2nnnn2Cc2ccccc2)CC1 (centres undefined)	3	.	.	.	3	103*
O=C(Cc1ccccn1)N1CCCCN2[C@H](CO)[C@@H](c3ccc(C#Cc4ccccc4)cc3)[C@H]2C1	-1	15	.	.	-10[16.7 µM]	11
CN1CC[C@@]2(C)c3cc(O)ccc3N(C)C2O1 (some centres undefined)	.	30*	-2	-1	-9	-1
C[C@H]1CCC/C=C/C2C[C@H](O)CC2[C@H](O)/C=C/C(=O)O1 (some centres undefined)	.	-7	0	-5	-17	72*
COc1ccc(-c2ccc3n(c2=O)C[C@H]2[C@H](CO)[C@@H](C(=O)O)[C@@H]3N2C(=O)c2ccccc2F)cc1	.	1	.	.	.	.
O=c1[nH]c(=O)n(Cc2ccco2)c(O)c1C=NCc1cccs1	.	-2	.	-3	-5	5
C[C@H]1[C@@H](OS(=O)(=O)O)C[C@@H]2C[C@H]([C@@H](O)c3cc(=O)[nH]c(=O)[nH]3)NC3=NC[C@H]1N32	.	.	-1	-6	-28	94*
CC(Cc1ccccc1)NC(=O)Cc1ccc([N+](=O)[O-])cc1 (centres undefined)	-2	7	1	30*	.	.
COCC#Cc1ccc([C@@H]2[C@@H](CO)N3CCCCN(C(=O)Cc4ccccn4)C[C@@H]23)cc1	2	6	.	.	5[16.7 µM]	19
COc1cc(/C=C2\C(=O)NC(=O)N(c3ccccc3)C2=O)cc(OC)c1O	.	-6	-1	.	-3	-2
COC(=O)[C@H]1[C@H](CO)[C@H]2Cn3c(ccc(-c4ccccc4)c3=O)[C@@H]1N2CC1CC1	3	5	.	.	-2[16.7 µM]	.
CCOC(=O)c1c(-c2ccc(OC)cc2)oc2ccc(OC(=O)N(C)C)cc12	.	1	-2	-1	2	.
COc1ccc(N2C(=O)CC(=O)NC2=O)cc1	.	8	0	-4	236*	7
CCCCC(=O)N/N=C/c1c(O)n(Cc2ccc(F)cc2)c(=O)[nH]c1=O	2	69*	0	2	.	.
COC(=O)[C@H]1[C@H](CO)[C@H]2Cn3c(ccc(C4=CCCCC4)c3=O)[C@@H]1N2CC1CCCCC1	0	.	.	.	.	-4
Cc1oc2ccc(OC(=O)N(C)C)cc2c1C(=O)OC(C)C	.	-1	0	-1	143*	-1
CC=CC(C)=CC(C)C(=O)CC(O)CC1CC(=O)NC(=O)C1 (centres undefined)	10*	.	.	.	.	.
Cc1ccccc1-c1ccc([C@H]2[C@H]3CN(C(=O)Cc4ccccn4)CCCCN3[C@H]2CO)cc1	-3	1	.	.	3[16.7 µM]	-16
O=C1NC(=O)C(=Cc2cccc(OCCOc3ccccc3)c2)C(=O)N1	0	0	2	4	1	-15
O=C(Cc1ccncc1)N1CCCCN2[C@@H](CO)[C@@H](c3ccc(C#CC4(O)CCCC4)cc3)[C@@H]2C1	1	10	.	.	5[16.7 µM]	4
